Reference: ChEMBL document CHEMBL4689842, “EUbOPEN Chemogenomics Library wave 1” (2021)

System: HEK-293T
Experiment: Multiplex assay against HEK293T;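 for Population Tubulin-Different-Phenotype (%): share of the cells with healthy nuclei that show this phenotype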
Type: toxicity, cell-based
Settings: human
Summary of the method: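 At seeding, live cells were stained with Hoechst33342, BioTracker Green Microtubule Cytoskeleton Dye, MitoTracker Red and Annexin V Alexa Fluor 680. After compound addition they were imaged on a CQ1 microscope at 37°C and 5% CO2, and CellPathfinder machine-learning gating sorted them into Hoechst high-intensity objects or normal cells, with normal cells further split into healthy, pyknosed or fragmented nuclei and pyknosed cells into mitotic or apoptotic. Tubulin, mitochondrial-mass and membrane-permeability phenotypes are given as per cents of cells with healthy nuclei.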

[1] = 12 h, 1 µM, compound concentration 1 uM, replicate 1
[2] = 12 h, 1 µM, compound concentration 1 uM, replicate 2
[3] = 12 h, 10 µM, compound concentration 10 uM, replicate 1
[4] = 12 h, 10 µM, compound concentration 10 uM, replicate 2
[5] = 24 h, 1 µM, compound concentration 1 uM, replicate 1
[6] = 24 h, 1 µM, compound concentration 1 uM, replicate 2
[7] = 24 h, 10 µM, compound concentration 10 uM, replicate 1
[8] = 24 h, 10 µM, compound concentration 10 uM, replicate 2
[9] = 48 h, 1 µM, compound concentration 1 uM, replicate 1
[10] = 48 h, 1 µM, compound concentration 1 uM, replicate 2
[11] = 48 h, 10 µM, compound concentration 10 uM, replicate 1
[12] = 48 h, 10 µM, compound concentration 10 uM, replicate 2

Structure (SMILES): C=CC(=O)Nc1cc2c(Nc3ccc(F)c(Cl)c3)ncnc2cc1OCCCN1CCOCC1.Cl.Cl [CANERTINIB DIHYDROCHLORIDE]
- Population Apoptotic (%) [1]: 70%
- Population Fragmented Nuclei (%) [1]: 22%
- Population Healthy Nuclei (%) [1]: 35%
- Population Hoechst High Intensity Objects (%) [1]: 22%
- Population Membrane Permeable-Phenotype (%) [1]: 24%
- Population Mitochondria Different-Phenotype (%) [1]: 76%
- Population Mitotic Cells (%) [1]: 29%
- Population Normal (%) [1]: 77%
- Population Pyknosed Nuclei (%) [1]: 41%
- Population Tubulin-Different-Phenotype (%) [1]: 82%
- Total Cell Count [1]: 582
- Population Apoptotic (%) [2]: 47%
- Population Fragmented Nuclei (%) [2]: 4%
- Population Healthy Nuclei (%) [2]: 80%
- Population Hoechst High Intensity Objects (%) [2]: 7%
- Population Membrane Permeable-Phenotype (%) [2]: 17%
- Population Mitochondria Different-Phenotype (%) [2]: 92%
- Population Mitotic Cells (%) [2]: 52%
- Population Normal (%) [2]: 92%
- Population Pyknosed Nuclei (%) [2]: 14%
- Population Tubulin-Different-Phenotype (%) [2]: 97%
- Total Cell Count [2]: 863
- Population Apoptotic (%) [3]: 28%
- Population Fragmented Nuclei (%) [3]: 14%
- Population Healthy Nuclei (%) [3]: 60%
- Population Hoechst High Intensity Objects (%) [3]: 13%
- Population Membrane Permeable-Phenotype (%) [3]: 3%
- Population Mitochondria Different-Phenotype (%) [3]: 12%
- Population Mitotic Cells (%) [3]: 71%
- Population Normal (%) [3]: 86%
- Population Pyknosed Nuclei (%) [3]: 24%
- Population Tubulin-Different-Phenotype (%) [3]: 12%
- Total Cell Count [3]: 583
- Population Apoptotic (%) [4]: 8%
- Population Fragmented Nuclei (%) [4]: 6%
- Population Healthy Nuclei (%) [4]: 88%
- Population Hoechst High Intensity Objects (%) [4]: 3%
- Population Membrane Permeable-Phenotype (%) [4]: 2%
- Population Mitochondria Different-Phenotype (%) [4]: 16%
- Population Mitotic Cells (%) [4]: 91%
- Population Normal (%) [4]: 96%
- Population Pyknosed Nuclei (%) [4]: 5%
- Population Tubulin-Different-Phenotype (%) [4]: 16%
- Total Cell Count [4]: 1567
- Population Apoptotic (%) [5]: 79%
- Population Fragmented Nuclei (%) [5]: 21%
- Population Healthy Nuclei (%) [5]: 37%
- Population Hoechst High Intensity Objects (%) [5]: 24%
- Population Membrane Permeable-Phenotype (%) [5]: 8%
- Population Mitochondria Different-Phenotype (%) [5]: 69%
- Population Mitotic Cells (%) [5]: 20%
- Population Normal (%) [5]: 75%
- Population Pyknosed Nuclei (%) [5]: 40%
- Population Tubulin-Different-Phenotype (%) [5]: 56%
- Total Cell Count [5]: 612
- Population Apoptotic (%) [6]: 29%
- Population Fragmented Nuclei (%) [6]: 5%
- Population Healthy Nuclei (%) [6]: 80%
- Population Hoechst High Intensity Objects (%) [6]: 10%
- Population Membrane Permeable-Phenotype (%) [6]: 4%
- Population Mitochondria Different-Phenotype (%) [6]: 67%
- Population Mitotic Cells (%) [6]: 70%
- Population Normal (%) [6]: 89%
- Population Pyknosed Nuclei (%) [6]: 13%
- Population Tubulin-Different-Phenotype (%) [6]: 54%
- Total Cell Count [6]: 910
- Population Apoptotic (%) [7]: 21%
- Population Fragmented Nuclei (%) [7]: 14%
- Population Healthy Nuclei (%) [7]: 75%
- Population Hoechst High Intensity Objects (%) [7]: 9%
- Population Membrane Permeable-Phenotype (%) [7]: 6%
- Population Mitochondria Different-Phenotype (%) [7]: 7%
- Population Mitotic Cells (%) [7]: 78%
- Population Normal (%) [7]: 90%
- Population Pyknosed Nuclei (%) [7]: 9%
- Population Tubulin-Different-Phenotype (%) [7]: 12%
- Total Cell Count [7]: 665
- Population Apoptotic (%) [8]: 10%
- Population Fragmented Nuclei (%) [8]: 24%
- Population Healthy Nuclei (%) [8]: 73%
- Population Hoechst High Intensity Objects (%) [8]: 2%
- Population Membrane Permeable-Phenotype (%) [8]: 3%
- Population Mitochondria Different-Phenotype (%) [8]: 3%
- Population Mitotic Cells (%) [8]: 89%
- Population Normal (%) [8]: 97%
- Population Pyknosed Nuclei (%) [8]: 2%
- Population Tubulin-Different-Phenotype (%) [8]: 8%
- Total Cell Count [8]: 2738

Structure (SMILES): CN(C)C(=O)N[C@H]1CC[C@H](CCN2CCN(c3cccc(Cl)c3Cl)CC2)CC1.Cl [CARIPRAZINE HYDROCHLORIDE]
- Population Apoptotic (%) [1]: 48%
- Population Fragmented Nuclei (%) [1]: 12%
- Population Healthy Nuclei (%) [1]: 44%
- Population Hoechst High Intensity Objects (%) [1]: 13%
- Population Membrane Permeable-Phenotype (%) [1]: 1%
- Population Mitochondria Different-Phenotype (%) [1]: 88%
- Population Mitotic Cells (%) [1]: 51%
- Population Normal (%) [1]: 86%
- Population Pyknosed Nuclei (%) [1]: 42%
- Population Tubulin-Different-Phenotype (%) [1]: 59%
- Total Cell Count [1]: 326
- Population Apoptotic (%) [2]: 20%
- Population Fragmented Nuclei (%) [2]: 4%
- Population Healthy Nuclei (%) [2]: 42%
- Population Hoechst High Intensity Objects (%) [2]: 4%
- Population Membrane Permeable-Phenotype (%) [2]: 2%
- Population Mitochondria Different-Phenotype (%) [2]: 32%
- Population Mitotic Cells (%) [2]: 79%
- Population Normal (%) [2]: 95%
- Population Pyknosed Nuclei (%) [2]: 53%
- Population Tubulin-Different-Phenotype (%) [2]: 24%
- Total Cell Count [2]: 213
- Population Apoptotic (%) [3]: 85%
- Population Fragmented Nuclei (%) [3]: 7%
- Population Healthy Nuclei (%) [3]: 25%
- Population Hoechst High Intensity Objects (%) [3]: 15%
- Population Membrane Permeable-Phenotype (%) [3]: 1%
- Population Mitochondria Different-Phenotype (%) [3]: 98%
- Population Mitotic Cells (%) [3]: 14%
- Population Normal (%) [3]: 84%
- Population Pyknosed Nuclei (%) [3]: 67%
- Population Tubulin-Different-Phenotype (%) [3]: 98%
- Total Cell Count [3]: 285
- Population Apoptotic (%) [4]: 83%
- Population Fragmented Nuclei (%) [4]: 4%
- Population Healthy Nuclei (%) [4]: 16%
- Population Hoechst High Intensity Objects (%) [4]: 6%
- Population Membrane Permeable-Phenotype (%) [4]: 6%
- Population Mitochondria Different-Phenotype (%) [4]: 96%
- Population Mitotic Cells (%) [4]: 16%
- Population Normal (%) [4]: 93%
- Population Pyknosed Nuclei (%) [4]: 79%
- Population Tubulin-Different-Phenotype (%) [4]: 93%
- Total Cell Count [4]: 210
- Population Apoptotic (%) [5]: 46%
- Population Fragmented Nuclei (%) [5]: 14%
- Population Healthy Nuclei (%) [5]: 57%
- Population Hoechst High Intensity Objects (%) [5]: 11%
- Population Membrane Permeable-Phenotype (%) [5]: 1%
- Population Mitochondria Different-Phenotype (%) [5]: 77%
- Population Mitotic Cells (%) [5]: 53%
- Population Normal (%) [5]: 88%
- Population Pyknosed Nuclei (%) [5]: 27%
- Population Tubulin-Different-Phenotype (%) [5]: 55%
- Total Cell Count [5]: 379
- Population Apoptotic (%) [6]: 12%
- Population Fragmented Nuclei (%) [6]: 2%
- Population Healthy Nuclei (%) [6]: 63%
- Population Hoechst High Intensity Objects (%) [6]: 2%
- Population Membrane Permeable-Phenotype (%) [6]: 4%
- Population Mitochondria Different-Phenotype (%) [6]: 34%
- Population Mitotic Cells (%) [6]: 87%
- Population Normal (%) [6]: 97%
- Population Pyknosed Nuclei (%) [6]: 33%
- Population Tubulin-Different-Phenotype (%) [6]: 33%
- Total Cell Count [6]: 275
- Population Apoptotic (%) [7]: 90%
- Population Fragmented Nuclei (%) [7]: 11%
- Population Healthy Nuclei (%) [7]: 29%
- Population Hoechst High Intensity Objects (%) [7]: 14%
- Population Membrane Permeable-Phenotype (%) [7]: 0%
- Population Mitochondria Different-Phenotype (%) [7]: 98%
- Population Mitotic Cells (%) [7]: 9%
- Population Normal (%) [7]: 85%
- Population Pyknosed Nuclei (%) [7]: 59%
- Population Tubulin-Different-Phenotype (%) [7]: 100%
- Total Cell Count [7]: 289
- Population Apoptotic (%) [8]: 87%
- Population Fragmented Nuclei (%) [8]: 3%
- Population Healthy Nuclei (%) [8]: 37%
- Population Hoechst High Intensity Objects (%) [8]: 7%
- Population Membrane Permeable-Phenotype (%) [8]: 2%
- Population Mitochondria Different-Phenotype (%) [8]: 97%
- Population Mitotic Cells (%) [8]: 12%
- Population Normal (%) [8]: 92%
- Population Pyknosed Nuclei (%) [8]: 58%
- Population Tubulin-Different-Phenotype (%) [8]: 96%
- Total Cell Count [8]: 241
- Population Apoptotic (%) [9]: 29%
- Population Fragmented Nuclei (%) [9]: 9%
- Population Healthy Nuclei (%) [9]: 78%
- Population Hoechst High Intensity Objects (%) [9]: 7%
- Population Membrane Permeable-Phenotype (%) [9]: 0%
- Population Mitochondria Different-Phenotype (%) [9]: 37%
- Population Mitotic Cells (%) [9]: 70%
- Population Normal (%) [9]: 92%
- Population Pyknosed Nuclei (%) [9]: 12%
- Total Cell Count [9]: 609
- Population Apoptotic (%) [10]: 10%
- Population Fragmented Nuclei (%) [10]: 6%
- Population Healthy Nuclei (%) [10]: 80%
- Population Hoechst High Intensity Objects (%) [10]: 2%
- Population Membrane Permeable-Phenotype (%) [10]: 2%
- Population Mitochondria Different-Phenotype (%) [10]: 15%
- Population Mitotic Cells (%) [10]: 89%
- Population Normal (%) [10]: 97%
- Population Pyknosed Nuclei (%) [10]: 13%
- Population Tubulin-Different-Phenotype (%) [10]: 35%
- Total Cell Count [10]: 516
- Population Apoptotic (%) [11]: 78%
- Population Fragmented Nuclei (%) [11]: 16%
- Population Healthy Nuclei (%) [11]: 41%
- Population Hoechst High Intensity Objects (%) [11]: 15%
- Population Membrane Permeable-Phenotype (%) [11]: 0%
- Population Mitochondria Different-Phenotype (%) [11]: 99%
- Population Mitotic Cells (%) [11]: 21%
- Population Normal (%) [11]: 84%
- Population Pyknosed Nuclei (%) [11]: 42%
- Population Tubulin-Different-Phenotype (%) [11]: 94%
- Total Cell Count [11]: 342
- Population Apoptotic (%) [12]: 82%
- Population Fragmented Nuclei (%) [12]: 7%
- Population Healthy Nuclei (%) [12]: 51%
- Population Hoechst High Intensity Objects (%) [12]: 6%
- Population Mitochondria Different-Phenotype (%) [12]: 95%
- Population Mitotic Cells (%) [12]: 17%
- Population Normal (%) [12]: 93%
- Population Pyknosed Nuclei (%) [12]: 41%
- Population Tubulin-Different-Phenotype (%) [12]: 92%
- Total Cell Count [12]: 274
